From ChEMBL document CHEMBL1151475, “Thiopurine drugs azathioprine and 6-mercaptopurine inhibit Mycobacterium paratuberculosis growth in vitro” (2008)

Tests used:
Assay type in all cases: functional
[1] = test system: Mycobacterium avium subsp. paratuberculosis; test: Antituberculosis activity against Mycobacterium paratuberculosis ATCC 19698 isolated from bovine assessed as minimum drug level resulting in no detectable growth at 10^6 CFU of inoculum after 56 days by MGIT 960 susceptibility test
Procedure, shortened: (§1)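 M. paratuberculosis ATCC 19698 at 10^6 CFU per MGIT ParaTB tube in duplicate, drugs at final 1.0–64.0 μg/ml, 37°C in MGIT 960. Inhibition is the lowest concentration whose time to detection exceeds the 1:100 diluted-inoculum solvent control. No detectable growth means the tube never signals positive through 56 days.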

[2] = test system: Mycobacterium avium subsp. paratuberculosis; test: Antituberculosis activity against Mycobacterium paratuberculosis ATCC 19698 isolated from bovine assessed as lowest drug level producing inhibition at 10^6 CFU of inoculum by agar counting method
Procedure, shortened: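 ATCC 19698 at 10^6 CFU was exposed to drug (1.0–64.0 μg/ml) in MGIT ParaTB medium at 37°C. Aliquots taken at 3 and 5 days were centrifuged, resuspended in PBS and declumped with glass beads. Serial dilutions were plated in quadruplicate on 7H10/OADC/mycobactin J and counted after 8 weeks. Inhibition is the lowest concentration giving a 2 log10 (99%) CFU reduction.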

[3] = test system: Mycobacterium avium subsp. paratuberculosis; test: Antituberculosis activity against Mycobacterium paratuberculosis ATCC 19698 isolated from bovine assessed as lowest drug level producing inhibition at 10^6 CFU of inoculum by MGIT 960 susceptibility test; procedure, shortened: as §1

SMILES	Activity [1] [µg/mL]	Activity [2] [µg/mL]	Activity [3] [µg/mL]
CCn1cc(C(=O)O)c(=O)c2ccc(C)nc21 [NALIDIXIC ACID]	>64	>64	>64
CO[C@H]1/C=C/O[C@@]2(C)Oc3c(C)c(O)c4c(O)c(c(/C=N/N5CCN(C)CC5)c(O)c4c3C2=O)NC(=O)/C(C)=C\C=C\[C@H](C)[C@H](O)[C@@H](C)[C@@H](O)[C@@H](C)[C@H](OC(C)=O)[C@@H]1C [RIFAMPIN]	>64	2	2
Nc1ccc(S(=O)(=O)Nc2ccccn2)cc1 [SULFAPYRIDINE]	>64	>64	>64
O=C(O)c1cc(/N=N/c2ccc(S(=O)(=O)Nc3ccccn3)cc2)ccc1O [SULFASALAZINE]	>64	>64	>64
